Results: ChEMBL document CHEMBL1144934, “Efficacious and orally bioavailable thrombin inhibitors based on a 2,5-thienylamidine at the P1 position: discovery of N-carboxymethyl-d-diphenylalanyl-l-prolyl[(5-amidino-2-thienyl)methyl]amide” (J Med Chem, 2003)
Values joined by “and” are separate entries in the source; they are usually repeats but may differ in a detail not shown here. Equal values may be shown once. Values belong to the molecule of their own block, whether it stands above or below them.

How the values were obtained:
[1] = Area under curve (AUC) was determined after intravenous dosing at 10 mg/kg in rat; assay type: ADME, organism-based; design: dose 10 mg/kg, route intravenous; settings: in vivo
Method in brief: (§1)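 Male Sprague–Dawley rats (250–300 g), femoral artery and vein cannulated under light ether anesthesia; after recovery, 10 mg/kg given via femoral vein. Arterial blood sampled at 0, 1, 5, 15, 30, 60, 90, 120, 180, 240 min, collected into heparinized tubes, deproteinized with 2 volumes methanol, centrifuged; supernatant analyzed by HPLC (0.1% TFA/acetonitrile 81:19).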

Trypsin = Trypsin (Homo sapiens, UniProt P07477+P07478+P35030); assay: In vitro inhibition constant (Ki) against human trypsin was determined; assay type: protein assay
[2] = Steady state volume of distribution (Vdss) was determined after intravenous dosing at 10 mg/kg in rat; assay type: ADME, organism-based; design: dose 10 mg/kg, route intravenous; settings: in vivo, read-out: Vdss; method in brief: as §1
Plasminogen = Plasminogen (Homo sapiens, UniProt P00747); assay: In vitro inhibition constant (Ki) against human plasmin was determined
[3] = In vitro metabolic stability was determined using liver S9 fraction from monkey at initial concentration of 20 uM; assay type: ADME, subcellular; settings: simiiformes, read-out: Recovery
Method in brief: (§2)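 Liver S9 (9000g supernatant of homogenate in Tris-acetate pH 7.4, KCl, EDTA) from rat, dog, monkey (pooled, n = 2) or human (n = 2); 20 µM final compound with NADPH generating system and S9 6.72 mg/mL in 100 mM phosphate pH 7.4, 37 °C. Samples methanol-deproteinized, HPLC; recovery after 30 min reported; no-NADPH control.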

Canis lupus familiaris [4] = assay: Area under curve (AUC) was determine after intravenous dosing at 2.5 mg/kg in dog
[5] = In vitro metabolic stability was determined using liver S9 fraction from dog at initial concentration of 20 uM; assay type: ADME, Canis lupus familiaris; settings: read-out: Recovery; method in brief: as §2
[6] = Half life of compound was determined after intravenous dosing at 10 mg/kg in rat; assay type: ADME, organism-based; design: dose 10 mg/kg, route intravenous; settings: in vivo; method in brief: as §1
Rattus norvegicus [7] = species: Rattus norvegicus; assay: Ex vivo concentration of inhibitor to double the activated clotting time was measured in rat plasma; assay type: functional
[8] = biological target: Thrombin & trypsin (Homo sapiens) (UniProt P00734+P07477+P07478+P35030); assay: Selectivity of compound was determined between thrombin and human trypsin; assay type: protein assay
Homo sapiens [9] = species: Homo sapiens; assay: (§3) In vitro metabolic stability was determined using liver S9 fraction from human at initial concentration of 20 uM; assay type: ADME; settings: 20 µM; method in brief: as §2
[10] = as §3; assay type: ADME; settings: liver S9 fraction, read-out: Recovery; method in brief: as §2
Rattus norvegicus [11] = assay: In vivo inhibition of thrombus formation in thromboplastin-induced deep vein thrombosis (DVT) rat model after iv bolus dosing at 1 mg/kg; assay type: functional
[12] = Clearance was determined after intravenous dosing at 2 mg/kg in monkey; assay type: functional, organism-based; design: dose 2 mg/kg
[13] = Steady state volume of distribution (Vdss) was evaluated at 2.5 mg/kg after intravenous dosing; assay type: functional, organism-based; design: dose 2.5 mg/kg
[14] = Half life of compound (t 1/2) was evaluated at 20 mg/kg after postoral dosing in monkey; assay type: functional, organism-based; design: dose 20 mg/kg
[15] = Selectivity of compound was determined between thrombin and human plasmin
[16] = Steady state volume of distribution (Vdss) was evaluated at 2 mg/kg after intravenous dosing in monkey; assay type: functional, organism-based; design: dose 2 mg/kg
Serine protease 1 = biological target: T1, Serine protease 1 (Bos taurus, UniProt P00760); assay: In vitro inhibition constant (Ki) against […] trypsin was determined
T1 sequence (P00760 whole entry): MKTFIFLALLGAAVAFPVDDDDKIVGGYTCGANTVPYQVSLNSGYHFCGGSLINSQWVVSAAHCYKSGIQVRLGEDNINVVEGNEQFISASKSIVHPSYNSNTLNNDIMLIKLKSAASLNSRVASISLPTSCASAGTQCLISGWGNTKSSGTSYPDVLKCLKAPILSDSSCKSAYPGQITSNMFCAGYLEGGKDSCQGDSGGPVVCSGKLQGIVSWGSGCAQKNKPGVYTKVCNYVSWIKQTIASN

[17] = Maximal plasma concentration in dogs after 5 mg/kg oral dose; assay type: ADME, organism-based, Canis lupus familiaris; design: dose 5 mg/kg, route oral; settings: dog
[18] = Clearance value was determined after intravenous dosing at 2.5 mg/kg; assay type: functional, organism-based; design: dose 2.5 mg/kg
[19] = Selectivity of compound was determined between thrombian and human t-PA
[20] = Time of maximum plasma concentration of compound in monkey at 5 mg/kg was determined; assay type: functional, organism-based; design: dose 5 mg/kg
Canis lupus familiaris [21] = assay: Bioavailability of compound (F %) was evaluated at 5 mg/kg in dog; assay type: functional, organism-based
[22] = Bioavailability in rat; assay type: ADME, organism-based; settings: in vivo
Primates = assay: Bioavailability of compound(F %) was evaluated at mg/kg in Monkey; assay type: functional, organism-based
[23] = Half life of compound (t 1/2) was evaluated at 5 mg/kg after postoral dosing; assay type: functional, organism-based; design: dose 5 mg/kg
[24] = Area under curve (AUC) was determine after postoral dosing at 5 mg/kg in dog; assay type: functional, organism-based; design: dose 5 mg/kg
Rattus norvegicus [25] = assay: Ex vivo activated clotting time was measured in rat plasma at 1 mg/kg; assay type: functional
[26] = biological target: Tissue-type plasminogen activator (Homo sapiens, UniProt P00750); assay: In vitro inhibition constant (Ki) against human Tissue type plasminogen activator was determined
[27] = Area under curve (AUC) was determine after intravenous dosing at 2 mg/kg in monkey; assay type: functional, organism-based; design: dose 2 mg/kg
[28] = Half life of compound (t 1/2) was evaluated at 2.5 mg/kg after intravenous dosing; assay type: functional, organism-based; design: dose 2.5 mg/kg
[29] = Area under curve (AUC) was determine after oral dosing at 20 mg/kg in monkey
Homo sapiens [30] = species: Homo sapiens
[31] = Clearance value was determined after intravenous dosing at 10 mg/kg in rat; assay type: ADME, organism-based; design: dose 10 mg/kg, route intravenous; settings: in vivo; method in brief: as §1
Coagulation factor X = Coagulation factor X (Homo sapiens, UniProt P00742); assay: In vitro inhibition constant (Ki) against human Coagulation factor X was determined
Rattus norvegicus [32] = species: Rattus norvegicus; assay: In vitro concentration of inhibitor to double the activated partial thromboplastin time was evaluated in rat; assay type: functional
Method in brief: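 Rat plasma mixed with inhibitor and an equal volume of aPTT reagent (Platelin LS), incubated 5 min at 37 °C, then 100 μL of 25 mM CaCl2 added. Clotting time read on an automatic coagulometer. Value taken as the inhibitor concentration that doubles aPTT.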

[33] = biological target: Thrombin and coagulation factor X (Homo sapiens) (UniProt P00734+P00742); assay: Selectivity of compound was determined between thrombin and human factor Xa; assay type: protein assay
[34] = tested on: thrombin (Homo sapiens) & trypsin (Bos taurus); assay: Selectivity of compound was determined between thrombin and bovine trypsin
[35] = Maximal plasma concentration in monkeys after 20 mg/kg oral dose; settings: cynomolgus monkey
[36] = Half life of compound (t 1/2) was evaluated at 2 mg/kg after intravenous dosing in monkey; assay type: functional, organism-based; design: dose 2 mg/kg
Prothrombin = Prothrombin (Homo sapiens, UniProt P00734); assay: In vitro inhibition constant (Ki) against human thrombin
[37] = Area under curve (AUC) was determine after intravenous dosing at 10 mg/kg; assay type: ADME, organism-based; design: dose 10 mg/kg, route intravenous; settings: in vivo

Sequence of Plasminogen (P00747 97-580 limits assumed): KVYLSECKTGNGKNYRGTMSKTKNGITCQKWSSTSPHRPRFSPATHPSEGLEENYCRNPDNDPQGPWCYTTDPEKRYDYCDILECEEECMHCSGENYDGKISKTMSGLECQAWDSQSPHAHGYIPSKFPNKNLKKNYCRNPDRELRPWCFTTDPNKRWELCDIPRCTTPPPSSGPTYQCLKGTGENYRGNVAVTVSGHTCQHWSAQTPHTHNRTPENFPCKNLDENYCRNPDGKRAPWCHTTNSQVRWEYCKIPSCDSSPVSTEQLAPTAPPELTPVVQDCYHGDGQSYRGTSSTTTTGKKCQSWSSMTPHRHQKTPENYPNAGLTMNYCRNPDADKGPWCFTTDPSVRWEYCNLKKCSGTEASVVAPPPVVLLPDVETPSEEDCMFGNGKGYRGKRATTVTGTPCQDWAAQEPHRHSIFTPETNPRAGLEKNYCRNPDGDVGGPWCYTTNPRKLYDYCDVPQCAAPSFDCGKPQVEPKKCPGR
Sequence of Plasminogen (P00747 581-810 limits assumed): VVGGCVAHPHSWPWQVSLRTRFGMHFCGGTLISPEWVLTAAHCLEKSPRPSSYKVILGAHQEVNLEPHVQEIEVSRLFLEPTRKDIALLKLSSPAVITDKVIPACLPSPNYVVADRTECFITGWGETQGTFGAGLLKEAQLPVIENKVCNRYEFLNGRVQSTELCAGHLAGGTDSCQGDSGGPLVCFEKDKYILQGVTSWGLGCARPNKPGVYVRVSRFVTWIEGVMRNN
Sequence of Tissue-type plasminogen activator (P00750 whole entry): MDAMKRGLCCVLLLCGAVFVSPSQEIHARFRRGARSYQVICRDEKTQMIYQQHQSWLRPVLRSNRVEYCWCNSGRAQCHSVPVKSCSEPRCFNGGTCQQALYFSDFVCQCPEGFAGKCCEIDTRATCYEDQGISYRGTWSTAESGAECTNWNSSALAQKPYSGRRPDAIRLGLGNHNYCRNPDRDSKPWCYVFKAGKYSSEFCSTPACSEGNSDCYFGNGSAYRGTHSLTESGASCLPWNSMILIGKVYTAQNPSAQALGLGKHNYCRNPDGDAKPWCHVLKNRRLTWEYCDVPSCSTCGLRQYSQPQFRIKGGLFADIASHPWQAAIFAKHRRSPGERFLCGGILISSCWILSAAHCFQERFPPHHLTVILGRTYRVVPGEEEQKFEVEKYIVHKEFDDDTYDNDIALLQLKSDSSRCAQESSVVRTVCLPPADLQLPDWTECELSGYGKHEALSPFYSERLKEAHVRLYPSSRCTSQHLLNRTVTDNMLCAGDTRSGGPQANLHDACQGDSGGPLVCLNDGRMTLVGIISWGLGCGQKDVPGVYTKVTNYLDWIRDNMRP
Sequence of Thrombin and coagulation factor X (Homo sapiens) (P00742 whole entry, looked up, other chains not shown): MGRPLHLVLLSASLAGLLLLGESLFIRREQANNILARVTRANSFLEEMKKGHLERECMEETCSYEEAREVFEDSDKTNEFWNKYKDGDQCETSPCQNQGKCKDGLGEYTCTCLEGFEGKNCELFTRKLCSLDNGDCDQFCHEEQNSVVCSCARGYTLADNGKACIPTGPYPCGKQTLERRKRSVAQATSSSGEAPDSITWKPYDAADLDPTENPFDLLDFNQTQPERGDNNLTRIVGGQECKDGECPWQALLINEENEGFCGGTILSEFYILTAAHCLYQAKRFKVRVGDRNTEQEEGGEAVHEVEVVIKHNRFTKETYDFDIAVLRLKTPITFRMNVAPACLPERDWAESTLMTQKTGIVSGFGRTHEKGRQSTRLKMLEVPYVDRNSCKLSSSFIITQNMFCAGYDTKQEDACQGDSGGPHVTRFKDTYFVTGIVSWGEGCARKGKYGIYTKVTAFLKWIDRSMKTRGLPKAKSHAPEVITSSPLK
Sequence of Coagulation factor X (P00742 41-179 limits assumed): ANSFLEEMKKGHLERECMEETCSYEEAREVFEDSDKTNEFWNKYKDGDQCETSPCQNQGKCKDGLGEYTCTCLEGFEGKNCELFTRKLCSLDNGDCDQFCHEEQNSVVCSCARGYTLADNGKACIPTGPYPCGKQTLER
Sequence of Coagulation factor X (P00742 235-488 limits assumed): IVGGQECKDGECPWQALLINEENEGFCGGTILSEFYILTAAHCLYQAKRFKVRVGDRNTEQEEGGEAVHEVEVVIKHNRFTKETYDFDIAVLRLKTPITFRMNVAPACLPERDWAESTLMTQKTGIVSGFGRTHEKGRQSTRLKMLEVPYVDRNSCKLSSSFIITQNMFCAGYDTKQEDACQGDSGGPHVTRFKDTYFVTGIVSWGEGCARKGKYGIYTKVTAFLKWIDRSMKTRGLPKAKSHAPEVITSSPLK

SMILES: N=C(N)c1ccc(CNC(=O)[C@@H]2CCCN2C(=O)[C@H](NCC(=O)O)C(c2ccccc2)c2ccccc2)s1
AUC [1]: 17600 ng·h/mL | Ki (Trypsin): 0.3 nM | Vd [2]: 0.258 L/kg | Ki (Plasminogen): 7400 nM | remaining at 20 µM [3]: 83% | AUC (Canis lupus familiaris [4]): 7620 ng·h/mL | remaining at 20 µM [5]: 99% | half-life [6]: 47 min | Concentration to double activated clotting time (Rattus norvegicus [7]): 0.85 µM | Selectivity [8]: 20 | Recovery (Homo sapiens [9]): 95% | remaining at 20 µM [10]: 95% | inhibition in vivo at 1 mg/kg (Rattus norvegicus [11]): 100% | CL (mL.min-1.kg-1) [12]: 9.8 | Vdss [13]: 0.223 L/kg | T1/2 [14]: 58 min | Selectivity [15]: > 10000 | Vdss [16]: 0.23 L/kg | Ki (Serine protease 1): 3 nM | Cmax [17]: 3800 ng/mL | CL (mL.min-1.kg-1) [18]: 5.9 | Selectivity [19]: > 10000 | Tmax [20]: 30 min and 90 min | bioavailability (Canis lupus familiaris [21]): 42% | bioavailability [22]: 43% | bioavailability (Primates): 15% | T1/2 [23]: 68 min | AUC [24]: 6050 ng·h/mL | ACT (Rattus norvegicus [25]): 12 | Ki [26]: 433 nM | AUC [27]: 3420 ng·h/mL | T1/2 [28]: 54 min | AUC [29]: 5150 ng·h/mL | APTT (Homo sapiens [30]): 0.23 µM | clearance [31]: 9.6 mL/min/kg | Ki (Coagulation factor X): 2250 nM | APTT (Rattus norvegicus [32]): 0.97 µM | Selectivity [33]: > 10000 | Selectivity [34]: 200 | Cmax [35]: 2100 ng/mL | T1/2 [36]: 23 min

Ki (Prothrombin): 0.64 nM | Vd [2]: 0.189 L/kg | AUC [37]: 29100 ng·h/mL | half-life [6]: 50 min | bioavailability [22]: 21% | clearance [31]: 6 mL/min/kg
SMILES: N=C(N)c1csc(CNC(=O)[C@@H]2CCCN2C(=O)[C@H](NCC(=O)O)C(c2ccccc2)c2ccccc2)n1
